Values joined by “and” are separate entries in the source; they are usually repeats but may differ in a detail not shown here. Equal entries are not always repeated. Where two headings read alike, the source gives them in different places.
Key:
Type in all cases: cell-based
Kir7.1-M125R = target: T1, Kir7.1-M125R (Homo sapiens, UniProt O60928, M125R); assay: Tl+ flux assay in T-REx-HEK293 cells expressing Kir7.1-M125R
T1 sequence (O60928 1-360 M125R): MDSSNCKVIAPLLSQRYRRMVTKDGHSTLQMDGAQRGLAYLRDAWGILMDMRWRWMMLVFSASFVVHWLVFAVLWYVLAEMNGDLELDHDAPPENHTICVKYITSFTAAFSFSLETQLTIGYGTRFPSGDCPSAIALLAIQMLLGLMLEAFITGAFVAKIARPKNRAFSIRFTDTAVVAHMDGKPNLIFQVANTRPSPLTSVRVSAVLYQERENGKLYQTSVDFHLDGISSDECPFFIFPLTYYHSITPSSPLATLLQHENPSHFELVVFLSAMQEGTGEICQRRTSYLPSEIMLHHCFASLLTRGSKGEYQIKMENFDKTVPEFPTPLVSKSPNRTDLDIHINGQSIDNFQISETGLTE
In short: (§1)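 Tetracycline-inducible stable T-REx-HEK-293 lines, induced overnight with 1 µg/ml tetracycline in DMEM/10% dialyzed FBS. Cells loaded 1 hr with 1.2 µM Thallos-AM in HBSS/20 mM HEPES pH 7.3 with 0.01% Pluronic F-127. Baseline fluorescence (ex 470, em 540 nm) read at 1 Hz before adding stimulus buffer with 1.8 mM Tl₂SO₄. Traces normalized to first point and vehicle-subtracted; slope taken 5–20 s post-Tl⁺; IC50 by nonlinear regression of CRCs.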

Kir2.1 = target: T2, Kir2.1 (Homo sapiens, UniProt P63252); assay: Tl+ flux selectivity assay, Kir2.1; conditions: for Kir Channel Selectivity (Fold) 2.1: Thallium flux, Kir7.1 over Kir2.1
T2 sequence (P63252 1-427): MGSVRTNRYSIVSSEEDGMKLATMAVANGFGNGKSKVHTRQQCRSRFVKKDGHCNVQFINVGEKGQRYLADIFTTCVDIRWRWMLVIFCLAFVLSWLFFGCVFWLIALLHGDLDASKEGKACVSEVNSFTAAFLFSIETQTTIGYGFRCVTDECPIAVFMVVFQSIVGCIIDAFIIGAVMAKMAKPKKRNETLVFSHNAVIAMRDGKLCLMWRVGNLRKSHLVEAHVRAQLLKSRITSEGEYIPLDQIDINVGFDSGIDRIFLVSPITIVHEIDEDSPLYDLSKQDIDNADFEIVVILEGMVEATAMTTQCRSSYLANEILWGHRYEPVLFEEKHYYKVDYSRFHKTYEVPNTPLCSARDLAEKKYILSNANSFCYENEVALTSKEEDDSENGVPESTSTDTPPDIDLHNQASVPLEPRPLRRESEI
In short: as §1

Kir1.1 = assay: Tl+ flux selectivity assay, Kir1.1; conditions: Thallium flux, Kir7.1 over Kir1.1
In short: as §1

Kir6.2/SUR1 = Kir6.2/SUR1 (Homo sapiens, UniProt Q14654); assay: Tl+ flux selectivity assay, Kir6.2/SUR1; conditions: for Kir Channel Selectivity (Fold) 6.2: Thallium flux, Kir7.1 over Kir6.2/SUR1
Kir6.2/SUR1, sequence (Q14654 whole entry): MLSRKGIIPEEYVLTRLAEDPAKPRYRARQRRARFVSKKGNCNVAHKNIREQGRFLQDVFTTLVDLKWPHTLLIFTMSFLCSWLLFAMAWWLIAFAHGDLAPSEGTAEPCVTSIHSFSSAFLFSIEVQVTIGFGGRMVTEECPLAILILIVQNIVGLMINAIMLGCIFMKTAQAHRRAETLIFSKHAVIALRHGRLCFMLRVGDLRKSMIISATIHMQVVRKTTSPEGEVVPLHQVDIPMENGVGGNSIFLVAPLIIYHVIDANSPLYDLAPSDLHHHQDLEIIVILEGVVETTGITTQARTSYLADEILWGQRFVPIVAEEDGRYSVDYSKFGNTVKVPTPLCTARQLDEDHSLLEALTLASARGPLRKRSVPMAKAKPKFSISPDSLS
Kir6.2/SUR1, sequence (Q09428 whole entry partner): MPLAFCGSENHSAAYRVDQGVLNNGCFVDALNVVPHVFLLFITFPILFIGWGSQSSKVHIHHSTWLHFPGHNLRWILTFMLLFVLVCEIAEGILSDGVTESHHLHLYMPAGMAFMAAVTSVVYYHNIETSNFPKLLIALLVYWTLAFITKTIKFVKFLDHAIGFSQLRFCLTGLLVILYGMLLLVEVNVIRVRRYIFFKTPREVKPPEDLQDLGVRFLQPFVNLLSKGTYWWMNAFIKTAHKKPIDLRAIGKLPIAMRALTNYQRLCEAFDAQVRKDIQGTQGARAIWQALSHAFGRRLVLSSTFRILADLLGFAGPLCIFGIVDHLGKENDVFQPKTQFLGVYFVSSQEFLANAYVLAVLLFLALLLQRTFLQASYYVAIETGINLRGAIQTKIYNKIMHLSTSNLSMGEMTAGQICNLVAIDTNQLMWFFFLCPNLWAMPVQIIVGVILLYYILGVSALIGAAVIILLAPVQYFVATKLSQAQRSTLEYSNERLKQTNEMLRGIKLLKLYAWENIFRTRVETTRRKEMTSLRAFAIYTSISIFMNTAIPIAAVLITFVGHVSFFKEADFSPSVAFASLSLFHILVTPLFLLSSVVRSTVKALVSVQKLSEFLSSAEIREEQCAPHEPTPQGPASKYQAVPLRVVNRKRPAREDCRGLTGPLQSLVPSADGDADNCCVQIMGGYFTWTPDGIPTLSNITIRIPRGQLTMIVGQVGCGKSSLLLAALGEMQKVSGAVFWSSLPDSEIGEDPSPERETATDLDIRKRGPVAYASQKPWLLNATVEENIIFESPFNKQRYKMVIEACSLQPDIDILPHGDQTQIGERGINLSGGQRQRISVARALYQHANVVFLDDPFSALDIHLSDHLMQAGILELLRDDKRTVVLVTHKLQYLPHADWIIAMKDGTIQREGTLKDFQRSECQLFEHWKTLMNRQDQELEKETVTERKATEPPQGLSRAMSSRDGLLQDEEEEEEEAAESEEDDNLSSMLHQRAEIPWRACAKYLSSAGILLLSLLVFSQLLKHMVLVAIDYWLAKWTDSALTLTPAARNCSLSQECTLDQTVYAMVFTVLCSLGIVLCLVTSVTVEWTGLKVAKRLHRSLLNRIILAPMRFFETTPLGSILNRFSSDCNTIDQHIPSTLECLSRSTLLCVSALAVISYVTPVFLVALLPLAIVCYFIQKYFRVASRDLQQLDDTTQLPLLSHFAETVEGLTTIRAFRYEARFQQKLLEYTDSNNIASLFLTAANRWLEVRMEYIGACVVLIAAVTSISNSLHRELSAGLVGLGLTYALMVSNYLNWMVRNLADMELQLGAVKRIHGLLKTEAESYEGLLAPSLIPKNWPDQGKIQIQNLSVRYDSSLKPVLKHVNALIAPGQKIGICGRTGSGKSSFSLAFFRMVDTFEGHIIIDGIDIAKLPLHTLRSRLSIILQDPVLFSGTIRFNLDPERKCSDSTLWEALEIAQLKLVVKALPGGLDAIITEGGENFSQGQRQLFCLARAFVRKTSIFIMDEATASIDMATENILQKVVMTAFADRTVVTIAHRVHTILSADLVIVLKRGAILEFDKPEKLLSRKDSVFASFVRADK
In short: as §1

Kir7.1 = target: T3, Kir7.1 (Homo sapiens, UniProt O60928, M125R); assay: Whole-cell patch clamp electrophysiology, Kir7.1
T3 sequence (O60928 1-360 M125R): T1 sequence (O60928 1-360 M125R)
In short: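 Human Kir7.1 (WT or mutant) was transiently co-transfected with EGFP into HEK-293T cells, which were replated next day on poly-L-lysine coverslips. Whole-cell clamp used bath 5 mM KCl, pH 7.4, and pipette 135 mM KCl, pH 7.3. Cells were held at −75 mV, stepped 500 ms to −120 mV, then ramped to 120 mV, every 5 s. Increasing test-compound doses were superfused, then BaCl₂ block; current read at −120 mV; variable-slope Hill fit, mean of n = 5.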

Kir2.3 = target: T4, Kir2.3 (Homo sapiens, UniProt P48050); assay: Tl+ flux selectivity assay, Kir2.3; conditions: for Kir Channel Selectivity (Fold) 2.3: Thallium flux, Kir7.1 over Kir2.3
T4 sequence (P48050 1-445): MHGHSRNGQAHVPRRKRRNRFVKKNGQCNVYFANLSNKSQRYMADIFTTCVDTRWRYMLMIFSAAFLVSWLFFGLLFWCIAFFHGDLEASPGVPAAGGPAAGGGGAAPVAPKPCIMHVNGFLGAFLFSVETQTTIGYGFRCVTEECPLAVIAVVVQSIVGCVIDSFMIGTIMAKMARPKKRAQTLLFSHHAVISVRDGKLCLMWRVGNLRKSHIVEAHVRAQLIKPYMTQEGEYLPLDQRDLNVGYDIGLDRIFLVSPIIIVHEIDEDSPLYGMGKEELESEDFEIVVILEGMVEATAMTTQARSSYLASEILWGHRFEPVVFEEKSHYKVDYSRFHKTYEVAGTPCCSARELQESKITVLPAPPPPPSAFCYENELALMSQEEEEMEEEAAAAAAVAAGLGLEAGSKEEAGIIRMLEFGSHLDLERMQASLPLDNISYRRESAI

Kir2.2 = target: T5, Kir2.2 (Homo sapiens, UniProt Q14500); assay: Tl+ flux selectivity assay, Kir2.2; conditions: for Kir Channel Selectivity (Fold) 2.2: Thallium flux, Kir7.1 over Kir2.2
T5 sequence (Q14500 1-433): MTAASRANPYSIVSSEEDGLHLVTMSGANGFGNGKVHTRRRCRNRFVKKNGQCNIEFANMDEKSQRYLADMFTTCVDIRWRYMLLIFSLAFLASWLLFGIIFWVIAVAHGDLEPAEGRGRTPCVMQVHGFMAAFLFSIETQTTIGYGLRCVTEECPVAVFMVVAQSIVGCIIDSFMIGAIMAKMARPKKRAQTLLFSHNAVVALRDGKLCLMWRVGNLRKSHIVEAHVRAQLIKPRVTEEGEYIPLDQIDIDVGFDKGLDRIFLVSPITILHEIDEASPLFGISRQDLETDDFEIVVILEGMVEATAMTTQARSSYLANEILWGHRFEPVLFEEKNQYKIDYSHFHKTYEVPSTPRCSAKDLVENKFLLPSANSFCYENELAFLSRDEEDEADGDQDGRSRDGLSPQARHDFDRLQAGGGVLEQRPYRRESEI

| IC50 (Kir7.1-M125R) [µM] | Kir Channel Selectivity (Fold) 2.1 (Kir2.1; listed as 19 (ML418)) [Fold] | Kir Channel Selectivity (Fold) 6.2 (Kir6.2/SUR1; listed as 19 (ML418)) [Fold] | Kir Channel Selectivity (Fold) 6.2 (Kir6.2/SUR1; listed as ML418) | IC50 (Kir7.1; Kir7.1 IC50 (Patch clamp), -120 mV) | Kir Channel Selectivity (Fold) 2.3 (Kir2.3; listed as 19 (ML418)) [Fold] | Kir Channel Selectivity (Fold) 2.2 (Kir2.2; listed as 19 (ML418)) [Fold] | SMILES | Kir Channel Selectivity (Fold) 2.1 (Kir2.1) | Kir Channel Selectivity (Fold) 1.1 (Kir1.1) | Kir Channel Selectivity (Fold) 1.1 (Kir1.1; listed as 19 (ML418)) [Fold] | Kir Channel Selectivity (Fold) 2.3 (Kir2.3) | Kir Channel Selectivity (Fold) 2.2 (Kir2.2) | IC50 (Kir7.1-M125R; read-out: Kir7.1 IC50 (Thallium flux), hKir7.1 (M125R) Tl+ flux, average n = 3) [µM] | Kir2.1 IC50 (Tl+ flux) (Kir2.1) | IC50 (Kir2.1; read-out: Kir2.1 IC50 (Tl+ flux)) [µM] | Kir Channel Selectivity (Fold) 6.2 (Kir6.2/SUR1) [Fold] | IC50 (Kir6.2/SUR1; read-out: Kir6.2/SUR1 IC50 (Tl+ flux)) [µM] | IC50 (Kir7.1; read-out: Kir7.1 IC50 (Patch clamp), -120 mV) [µM] | IC50 (Kir2.3; read-out: Kir2.3 IC50 (Tl+ flux)) [µM] | IC50 (Kir2.2; read-out: Kir2.2 IC50 (Tl+ flux)) [µM] |
| --- | --- | --- | --- | --- | --- | --- | --- | --- | --- | --- | --- | --- | --- | --- | --- | --- | --- | --- | --- | --- |
| 1.3 | >23 | 1 | equally potent | 0.3 µM and 0.31 µM | >23 | >23 | CC(C)OC(=O)NC1CCN(Cc2cc(Cl)c3cccnc3c2O)CC1 [Compound 19, iso-Propyl (1-((5-chloro-8-hydroxyquinolin-7-yl)methyl)piperidin-4-yl)carbamate] | at least 23 Fold | at least 23 Fold | >23 | at least 23 Fold | at least 23 Fold | – | – | – | – | – | – | – | – |
| – | – | – | – | – | – | – | Oc1c(CN2CCC(Cc3ccccc3)CC2)cc(Cl)c2cccnc12 [VU714] | >5 Fold | 3 Fold | – | >5 Fold | >5 Fold | 5.6 | insensitive | > 30 | 5 | 30 | 1.5 | > 30 | > 30 |
